Experimental data reported in ChEMBL document CHEMBL5252523, “Searching for New Leads for Tuberculosis: Design, Synthesis, and Biological Evaluation of Novel 2-Quinolin-4-yloxyacetamides” (J Med Chem, 2016).
Converted amounts (≈) assume the structure as drawn.

Columns and labels:
[1] = tested on: Mycobacterium tuberculosis; experiment: Antimycobacterial activity against Mycobacterium tuberculosis H37Rv ATCC 25618 assessed as inhibition of microbial growth incubated for 6 days by resazurin based assay; format: functional; conditions: H37Rv ATCC 25618, 144 h, time 6 day
Procedure, shortened: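 Ten two-fold dilutions made in neat DMSO, tested in Middlebrook 7H9 with the H37Rv inoculum. Controls: isoniazid from 4 μg/ml as positive control; rifampicin 1 μM as no-growth control. Plates sat sealed at 37 °C without shaking for 6 days.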

[2] = Cytotoxicity against human HepG2 cells assessed as cell growth inhibition incubated for 48 hrs by CellTiter-Glo reagent based analysis; format: toxicity
Procedure, shortened: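 HepG2 cells kept in Eagle's MEM with 10% heat-inactivated FBS, 1% NEAA and penicillin/streptomycin, seeded at ~3000 cells/well onto pre-dispensed compound. Incubation was 48 h at 37 °C, 5% CO2. Plates were equilibrated to room temperature, CellTiter-Glo was added, and ATP luminescence was read after 10 min as the viability read-out.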

[3] = Artificial membrane permeability of the compound incubated for 3 hrs by HPLC analysis; format: ADME; conditions: PAMPA, read-out: permeability
[4] = Kinetic aqueous solubility of compound in phosphate buffer at pH 7.4 incubated for 1 hrs by CLND assay; format: physicochemical; conditions: read-out: Kinetic_solubility
[5] = Chromatographic hydrophobicity index, log D of the compound in phosphate buffer at pH 7.4 by UV-HPLC analysis; format: physicochemical

Row | SMILES | MIC [1] [µM] | IC50 at 48 h [2] [µM] | Papp at 3 h [3] [×10⁻⁶ cm/s] | solubility kinetic at 1 h [4] [µM] | chromatographic logD [5]
1 | COc1ccc2nc(C)cc(OCC(=O)Nc3ccccc3)c2c1 | 2 | 39.8 | 37 | 63 (≈ 20.3 µg/mL) | 4.28
2 | COc1cccc(NC(=O)COc2cc(C)nc3ccc(OC)cc23)c1 | 6.4 | > 100 | 47 | 35 (≈ 12.3 µg/mL) | 4.49
3 | COc1ccc2nc(C)cc(NC(=O)C(=O)Nc3cc(C)cc(C)c3)c2c1 | > 125 | > 100 | – | 10 (≈ 3.63 µg/mL) | 6.47
4 | COc1cc2nc(C)cc(OCC(=O)Nc3cc(C)cc(C)c3)c2cc1OC | > 250 | 10 | 60.5 | – | 4.84
5 | COc1ccc2nc(C)c(NC(=O)C(=O)Nc3cc(C)cc(C)c3)c(O)c2c1 | > 125 | > 100 | – | 10 (≈ 3.79 µg/mL) | 3.76
6 | COc1ccc2nc(C)cc(OCc3nc4ccccc4[nH]3)c2c1 | 16 | > 100 | – | 13 (≈ 4.15 µg/mL) | 3.59
7 | COc1ccc2nc(C)cc(OCc3ccc4ccccc4n3)c2c1 | 32 | 31.6 | 47 | 21 (≈ 6.94 µg/mL) | 5.48
8 | COc1ccc2nc(C)cc(OCC(=O)Nc3ccc(Cl)c(C(F)(F)F)c3)c2c1 | 47 | 79.4 | – | 17 (≈ 7.22 µg/mL) | 6.22
9 | COc1ccc2nc(C)cc(OCC(=O)Nc3cc(C)c(OC)c(C)c3)c2c1 | 1 | 7.94 | 32 | 17 (≈ 6.47 µg/mL) | 4.99
10 | COc1ccc2nc(C)cc(OCC(=O)Nc3c(C)cccc3C)c2c1 | 125 | > 100 | 63 | 112 (≈ 39.2 µg/mL) | 4.55
11 | COc1ccc2nc(C)cc(OC(C(=O)Nc3cc(C)cc(C)c3)c3ccccc3)c2c1 (stereo not given) | > 125 | > 100 | < 3 | 2 (≈ 0.853 µg/mL) | 7.13
12 | Cc1cc(C)cc(NC(=O)COc2cc(C)nc3ccc(C(F)(F)F)cc23)c1 | > 250 | > 100 | < 3 | 10 (≈ 3.88 µg/mL) | 6.67
13 | Cc1cc(C)cc(NC(=O)COc2cc(C(F)(F)F)nc3cc4c(cc23)OCO4)c1 | > 250 | > 100 | < 3 | < 1 | 6.73
14 | COc1ccc2nc(C)cc(OCC(=O)Nc3ccc(Br)c(C)c3)c2c1 | 3.9 | 15.8 | – | < 1 | 5.95
15 | COc1ccc2nc(C)cc(NCC(=O)Nc3cc(C)cc(C)c3)c2c1 | 47 | 6.31 | 31 | 204 (≈ 71.3 µg/mL) | 3.59
16 | Cc1cc(C)cc(NC(=O)COc2cc(C(F)(F)F)nc3ccc(OC(F)(F)F)cc23)c1 | > 250 | > 100 | < 0.3 | 34 (≈ 15.6 µg/mL) | 7.96
17 | Cc1cc(C)cc(NC(=O)COc2cc(C)nc3ccc(OC(F)(F)F)cc23)c1 | > 250 | > 100 | < 3 | – | 6.79
18 | Cc1cc(C)cc(NC(=O)COc2cc(C)nc3ccc(F)cc23)c1 | 15.6 | 63.1 | 31 | 28 (≈ 9.47 µg/mL) | 5.79

Row | SMILES | MIC [1] [µM] | IC50 at 48 h [2] [µM] | Papp at 3 h [3] [×10⁻⁶ cm/s] | solubility kinetic at 1 h [4] [µM] | chromatographic logD [5]
19 | COc1ccc2nc(C(F)(F)F)cc(OCC(=O)Nc3cc(C)cc(C)c3)c2c1 | > 250 | > 100 | < 1 | 15 (≈ 6.07 µg/mL) | 7.02
20 | COc1ccc2c(OCC(=O)Nc3cc(C)cc(C)c3)cc(C)nc2c1 | > 250 | 50.1 | – | – | 5.59
21 | CSc1ccc2nc(C)cc(OCC(=O)Nc3cc(C)cc(C)c3)c2c1 | > 125 | > 100 | – | 3 (≈ 1.1 µg/mL) | 6.42
22 | CCCc1cc(OCC(=O)Nc2cc(C)cc(C)c2)c2cc(OC)ccc2n1 | > 250 | 12.6 | – | 12 (≈ 4.54 µg/mL) | 6.44
23 | Cc1cc(C)cc(NC(=O)COc2cc(C(F)(F)F)nc3c(C(F)(F)F)cccc23)c1 | > 250 | > 100 | < 1 | < 1 | 7.73
24 | COc1ccc2nc(C)cc(OCC(=O)Nc3cc(OC)c(OC)c(OC)c3)c2c1 | 62 | > 100 | 62 | 34 (≈ 14 µg/mL) | 3.95
25 | Cc1cc(C)cc(NC(=O)COc2cc(C)nc3ccc(OCc4ccccc4)cc23)c1 | > 250 | > 100 | < 1 | < 1 | 7.03
26 | CCOc1ccc2nc(C(F)(F)F)cc(OCC(=O)Nc3cc(C)cc(C)c3)c2c1 | > 250 | > 100 | < 0.3 | < 1 | 7.55
27 | COc1ccc2nc(C)cc(OC3CCN(c4ccccc4)C3=O)c2c1 (stereo not given) | 125 | 100 | 55 | 215 (≈ 74.9 µg/mL) | 4.99
28 | COc1ccc2nc(C)cc(OCC(=O)Nc3cc(OC)c(Cl)cc3OC)c2c1 | > 125 | > 100 | – | 3 (≈ 1.25 µg/mL) | 5.8
29 | COc1ccc2nc(C)cc(OC(C)C(=O)Nc3cc(C)cc(C)c3)c2c1 (stereo not given) | 125 | 39.8 | 32 | 61 (≈ 22.2 µg/mL) | 5.76
30 | Cc1cc(C)cc(NC(=O)COc2cc(C)nc3ccccc23)c1 | 24 | > 100 | 37 | 55 (≈ 17.6 µg/mL) | 5.39
31 | COc1ccc2nc(C)cc(OCC(=O)NCc3cc(C)cc(C)c3)c2c1 | 31 | > 100 | < 0.3 | 92 (≈ 33.5 µg/mL) | 5.25
32 | COc1ccc2nc(C)c3nc(C(=S)Nc4cc(C)cc(C)c4)sc3c2c1 | > 125 | > 100 | < 3 | 35 (≈ 13.8 µg/mL) | –
33 | COc1ccc2nc(C)cc(OCC(=O)Nc3ccc(Cl)c(OC)c3)c2c1 | > 125 | > 100 | 57 | 13 (≈ 5.03 µg/mL) | 5.09
34 | CCOc1ccc2nc(C)cc(OCC(=O)Nc3cc(C)cc(C)c3)c2c1 | > 250 | > 100 | < 3 | – | 5.98
35 | CCC(Oc1cc(C)nc2ccc(OC)cc12)C(=O)Nc1cc(C)cc(C)c1 (stereo not given) | > 250 | 79.4 | 39 | 123 (≈ 46.6 µg/mL) | 6.28
36 | Cc1cc(C)cc(NC(=O)COc2cc(C)nc3ccc(Cl)cc23)c1 | 40 | > 100 | – | 8 (≈ 2.84 µg/mL) | 6.38
